Source: PMC7293934 (Neuropharmacology, 2020)
Several values for one entry are separate records, joined by “and”; a condition that tells them apart may be missing. Equal entries are not always repeated. Entries after “also recorded” stand apart in the source; their conditions may differ. Where two headings read alike, the source gives them in different places.

Key:
[1] = target: T1, GluN1/2D (Rattus norvegicus, UniProt P35439+Q62645); type: cell-based; settings: for Increase in glutamate potency / Increase in glycine potency: 10 μM modulator; for Increase in glutamate potency: 50 μM glycine; for Increase in glycine potency: 100 μM glutamate; for Increase in potencies of co-agonists glutamate and glycine: summary statement
[2] = tested on: NMDA receptor-mediated responses of STN neurons; settings: ref Swanger et al., 2015; cited from earlier work
[3] = tested on: hippocampal interneurons; settings: ref Perszyk et al., 2016; cited from earlier work
[4] = tested on: hippocampal CA1 pyramidal neurons; settings: ref Perszyk et al., 2016; cited from earlier work
[5] = tested on: recombinant GluN1/2A/2C; settings: ref Bhattacharya et al., 2018; cited from earlier work
[6] = tested on: native NMDA receptors expressed by STN neurons; type: cell-based, mouse; settings: APV 400 μM superfusion
[7] = tested on: native NMDA receptors expressed by STN neurons; type: cell-based, mouse
In short: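 Sagittal 300 μm slices containing STN were cut from P12–18 C57BL/6J mice of either sex. Recording was at 32°C in aCSF with 0.2 mM Mg2+, 20 μM DNQX and 10 μM gabazine, using a Cs-based internal with QX-314, at −40 mV. Internal capsule stimulation was given every 30–60 s during 5–10 min baseline, then 10–15 min vehicle (0.01% DMSO) or 10 μM test compound, then 400 μM DL-APV. Charge transfer was taken as EPSC area.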

[8] = tested on: native NMDA receptors expressed by hippocampal interneurons; type: cell-based, mouse
In short: (§1)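 Transverse 300 μm ventral hippocampal slices were cut from P12–18 C57BL/6J mice. Recording was at 32°C in aCSF with 0.2 mM Mg2+, 20 μM DNQX and 10 μM gabazine, using a Cs-based internal. Visually identified CA1 stratum radiatum/lacunosum moleculare interneurons or CA1 pyramidal neurons were held at +40 mV, with Schaffer collateral stimulation every 30–60 s. Sequence was baseline 5–10 min, 10 μM test compound 10–15 min, then 400 μM DL-APV.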

[9] = tested on: native NMDA receptors expressed by hippocampal CA1 pyramidal neurons; type: cell-based, mouse
In short: as §1

[10] = target: GluN1/2A (Rattus norvegicus, UniProt P35439+Q00959); type: cell-based
Sequence of GluN1/2A (Rattus norvegicus, UniProt P35439+Q00959) (Q00959 23-1464, other chains not shown): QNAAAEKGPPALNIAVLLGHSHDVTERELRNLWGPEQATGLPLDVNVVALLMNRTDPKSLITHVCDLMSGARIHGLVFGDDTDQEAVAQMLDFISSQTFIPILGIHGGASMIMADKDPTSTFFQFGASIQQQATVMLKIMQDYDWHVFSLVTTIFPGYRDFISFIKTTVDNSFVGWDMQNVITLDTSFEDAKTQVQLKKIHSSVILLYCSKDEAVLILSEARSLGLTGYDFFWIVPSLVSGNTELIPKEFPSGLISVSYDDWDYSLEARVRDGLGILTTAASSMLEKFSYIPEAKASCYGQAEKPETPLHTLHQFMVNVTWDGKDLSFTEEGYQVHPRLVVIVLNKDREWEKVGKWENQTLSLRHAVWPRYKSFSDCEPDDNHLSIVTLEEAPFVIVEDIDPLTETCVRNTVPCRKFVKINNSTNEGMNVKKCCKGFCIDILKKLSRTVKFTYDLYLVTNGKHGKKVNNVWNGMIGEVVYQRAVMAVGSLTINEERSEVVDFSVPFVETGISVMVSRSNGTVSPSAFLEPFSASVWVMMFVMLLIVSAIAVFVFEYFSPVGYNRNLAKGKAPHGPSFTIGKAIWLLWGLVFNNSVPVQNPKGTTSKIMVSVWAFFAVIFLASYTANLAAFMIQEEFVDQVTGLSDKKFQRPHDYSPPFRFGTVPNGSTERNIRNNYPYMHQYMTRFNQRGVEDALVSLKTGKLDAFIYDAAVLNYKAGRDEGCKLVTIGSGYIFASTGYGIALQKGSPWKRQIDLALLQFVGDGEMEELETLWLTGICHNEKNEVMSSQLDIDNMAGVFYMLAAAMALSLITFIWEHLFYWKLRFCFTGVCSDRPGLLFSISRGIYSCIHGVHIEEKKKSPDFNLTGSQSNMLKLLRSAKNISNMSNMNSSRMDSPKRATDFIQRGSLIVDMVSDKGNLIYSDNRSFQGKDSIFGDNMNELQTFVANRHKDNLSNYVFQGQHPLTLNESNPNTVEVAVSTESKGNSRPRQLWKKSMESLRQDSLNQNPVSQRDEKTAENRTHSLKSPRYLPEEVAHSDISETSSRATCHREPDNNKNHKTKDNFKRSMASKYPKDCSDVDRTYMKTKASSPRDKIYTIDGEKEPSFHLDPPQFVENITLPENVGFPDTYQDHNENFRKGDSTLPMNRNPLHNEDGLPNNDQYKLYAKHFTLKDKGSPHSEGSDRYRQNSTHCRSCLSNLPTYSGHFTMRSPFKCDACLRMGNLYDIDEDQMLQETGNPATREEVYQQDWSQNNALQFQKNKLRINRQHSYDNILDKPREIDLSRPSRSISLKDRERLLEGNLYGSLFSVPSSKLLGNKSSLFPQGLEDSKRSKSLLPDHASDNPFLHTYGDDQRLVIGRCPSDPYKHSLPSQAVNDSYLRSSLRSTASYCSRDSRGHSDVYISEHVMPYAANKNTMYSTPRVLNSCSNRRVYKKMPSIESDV
In short: (§2)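 Rat GluN1 with GluN2A or GluN2B was expressed from cRNA in Xenopus oocytes. Oocytes were used 2–4 days later and preinjected with 50 mM BAPTA 10–30 min before recording. Two-electrode voltage clamp was at −40 mV and 21–23°C in Ba2+-containing solution, pH 7.4. […] Responses as % of agonist alone were Hill-fitted for EC50, nH and maximal modulation. At least 4 oocytes from ≥2 frogs were used.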

[11] = target: GluN1/2B (Rattus norvegicus, UniProt P35439+Q00960); type: cell-based
In short: as §2

[12] = target: T2, GluN1/2C (Rattus norvegicus, UniProt P35439+Q00961); type: cell-based
T2 sequence (Q00961 20-1237, other chains not shown): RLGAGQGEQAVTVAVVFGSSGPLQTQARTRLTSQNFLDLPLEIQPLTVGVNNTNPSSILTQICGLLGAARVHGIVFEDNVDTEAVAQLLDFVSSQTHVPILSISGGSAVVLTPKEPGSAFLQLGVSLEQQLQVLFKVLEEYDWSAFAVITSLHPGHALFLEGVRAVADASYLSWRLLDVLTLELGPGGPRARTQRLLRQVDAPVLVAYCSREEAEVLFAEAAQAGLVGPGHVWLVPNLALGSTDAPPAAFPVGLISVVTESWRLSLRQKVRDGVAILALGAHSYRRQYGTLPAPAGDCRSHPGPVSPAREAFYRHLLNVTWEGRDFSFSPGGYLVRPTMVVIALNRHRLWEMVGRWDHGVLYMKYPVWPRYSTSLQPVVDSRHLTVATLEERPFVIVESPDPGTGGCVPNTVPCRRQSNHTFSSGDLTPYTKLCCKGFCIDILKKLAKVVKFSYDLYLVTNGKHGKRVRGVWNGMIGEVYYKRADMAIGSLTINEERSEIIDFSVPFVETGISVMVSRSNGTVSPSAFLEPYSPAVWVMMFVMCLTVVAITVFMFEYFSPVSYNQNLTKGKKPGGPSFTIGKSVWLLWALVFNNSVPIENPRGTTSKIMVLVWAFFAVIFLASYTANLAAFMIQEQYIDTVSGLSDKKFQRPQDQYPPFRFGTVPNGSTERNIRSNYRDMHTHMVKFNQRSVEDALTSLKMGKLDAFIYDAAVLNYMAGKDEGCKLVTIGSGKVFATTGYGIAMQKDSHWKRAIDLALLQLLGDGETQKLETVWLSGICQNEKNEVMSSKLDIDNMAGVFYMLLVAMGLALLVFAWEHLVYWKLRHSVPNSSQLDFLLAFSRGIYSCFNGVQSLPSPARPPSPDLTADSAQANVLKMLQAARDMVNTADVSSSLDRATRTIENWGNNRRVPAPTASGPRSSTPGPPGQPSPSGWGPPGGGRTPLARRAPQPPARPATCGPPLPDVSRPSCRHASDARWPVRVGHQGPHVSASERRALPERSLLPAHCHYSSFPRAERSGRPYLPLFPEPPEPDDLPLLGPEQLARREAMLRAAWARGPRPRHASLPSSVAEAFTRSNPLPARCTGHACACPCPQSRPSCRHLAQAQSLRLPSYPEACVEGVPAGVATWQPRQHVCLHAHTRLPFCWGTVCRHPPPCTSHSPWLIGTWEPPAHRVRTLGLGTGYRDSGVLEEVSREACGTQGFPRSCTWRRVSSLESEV

[13] = target: GluN1/2AC1/2BC2 (triheteromeric GluN1/2A/2B) (Rattus norvegicus, UniProt P35439+Q00959+Q00960); type: cell-based
Sequence of GluN1/2AC1/2BC2 (triheteromeric GluN1/2A/2B) (Q00959 23-1464, other chains not shown): as the sequence (Q00959 23-1464, other chains not shown) above

[14] = target: GluN1/2BC1/2DC2 (triheteromeric GluN1/2B/2D) (Rattus norvegicus, UniProt P35439+Q00960+Q62645); type: cell-based; settings: Hill slope of PTC-174 concentration-response
[15] = target: GluN1/2CC1/2CC2-NK (Rattus norvegicus, UniProt P35439+Q00961, N612K); type: cell-based; settings: for EC50: EC50, 100 μM glutamate + 50 μM glycine; for nH: Hill slope
Sequence of GluN1/2CC1/2CC2-NK (Q00961 20-836 N612K, other chains not shown): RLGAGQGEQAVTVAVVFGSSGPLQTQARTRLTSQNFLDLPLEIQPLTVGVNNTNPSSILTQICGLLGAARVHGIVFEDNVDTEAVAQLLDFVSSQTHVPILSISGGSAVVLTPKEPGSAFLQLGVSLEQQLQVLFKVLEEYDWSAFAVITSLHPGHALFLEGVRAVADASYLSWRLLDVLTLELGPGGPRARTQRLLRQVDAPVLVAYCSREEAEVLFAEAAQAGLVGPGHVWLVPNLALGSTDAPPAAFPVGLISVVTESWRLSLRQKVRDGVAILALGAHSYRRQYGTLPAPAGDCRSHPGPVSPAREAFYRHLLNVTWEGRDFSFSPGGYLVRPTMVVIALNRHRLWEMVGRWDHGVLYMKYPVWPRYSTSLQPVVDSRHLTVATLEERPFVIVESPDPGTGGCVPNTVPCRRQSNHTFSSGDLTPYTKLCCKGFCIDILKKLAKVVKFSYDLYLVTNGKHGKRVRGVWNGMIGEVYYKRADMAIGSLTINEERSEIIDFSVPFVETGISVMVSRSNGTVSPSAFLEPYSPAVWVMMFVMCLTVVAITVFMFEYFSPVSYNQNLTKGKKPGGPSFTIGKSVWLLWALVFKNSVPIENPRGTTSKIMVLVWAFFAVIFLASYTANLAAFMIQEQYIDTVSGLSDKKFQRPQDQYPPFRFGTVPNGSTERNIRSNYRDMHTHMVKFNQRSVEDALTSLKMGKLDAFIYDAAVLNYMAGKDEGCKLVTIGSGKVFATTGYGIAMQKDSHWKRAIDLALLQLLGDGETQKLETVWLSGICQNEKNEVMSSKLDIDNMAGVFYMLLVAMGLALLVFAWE

[16] = target: GluN1/2AC1/2CC2-NK (triheteromeric GluN1/2A/2C) (Rattus norvegicus, UniProt P35439+Q00959+Q00961, N612K); type: cell-based; settings: Hill slope; in the presence of 1 mM Mg2+
[17] = tested on: AMPA (GluA1–4) receptors; test: Two-electrode voltage-clamp electrophysiology, selectivity over AMPA receptors; type: cell-based; settings: 10 μM PTC-174; activated by 30 μM kainate
In short: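 GluA1–4 AMPA receptors were expressed from cRNA in Xenopus oocytes. Two-electrode voltage clamp was at −40 mV and 21–23°C in Ba2+-containing solution, pH 7.4. Currents were evoked by 30 μM kainate with and without 10 μM test compound (DMSO <0.1%). Responses were normalized to control without test compound, from 5–8 oocytes.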

[18] = tested on: kainate (GluK1–2) receptors; type: cell-based; settings: 10 μM PTC-174; activated by 100 μM glutamate; concanavalin A pre-incubation
In short: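 Oocytes expressing GluK1 or GluK2 were incubated 10 min in 1 mg/ml concanavalin A in recording solution. They were then clamped at −40 mV at 21–23°C in Ba2+-containing solution, pH 7.4. […] Responses were normalized to control without test compound, from 5–8 oocytes.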

[19] = target: T2, GluN1/2C; test: Fast-application whole-cell patch-clamp electrophysiology, HEK293 cells; type: cell-based; settings: 10 μM PTC-174 continuous; 3–5 ms 1 mM glutamate; 10 μM glycine
In short: (§3)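 HEK293 cells on poly-D-lysine coverslips in DMEM with 10% dialyzed FBS were calcium-phosphate transfected with GFP, GluN1 and GluN2 cDNAs (1:1:1), with 200 μM D,L-APV and 200 μM 7-chlorokynurenic acid in the medium. About 24 h later, whole-cell recordings were made at 20°C and −60 mV on lifted cells using piezo-driven theta-glass exchange. Cells were accepted at <1000 pA and <10 MΩ series resistance.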

[20] = target: T1, GluN1/2D; test: as above; type: cell-based; settings: 10 μM glycine
In short: as §3

[21] = CNS exposure after systemic administration; type: in vivo; settings: no data shown
[22] = tested on: GluN1/2A; settings: read-out: glycine EC50; in the absence of PTC-174; ref Yi et al. 2016; cited from earlier work
[23] = 10 μM PTC-174, 10 μM glutamate + 1 μM glycine
[24] = Hill slope of PTC-174 concentration-response
[25] = 100 μM glutamate + 50 μM glycine
[26] = relative to the response activated by glutamate + glycine + PTC-174
[27] = control (no modulator), continuous 50 μM glycine

## COc1ccc(OCC2c3cc(OC)c(OC)cc3CCN2C(=O)c2cccc(Cl)c2)cc1 (single isomer, unassigned; (+)) [(+)-CIQ, (3-Chlorophenyl){6,7-dimethoxy-1-[(4-methoxyphenoxy)methyl]-3,4-dihydro-2(1H)-isoquinolinyl}methanone]
[1]
  Increase in glutamate potency: no effect on glutamate potency
  Increase in glycine potency: no significant effect on glycine potency
  Increase in potencies of co-agonists glutamate and glycine: no effect on agonist potencies
[2]
  Effect on NMDA receptor-mediated responses of STN neurons: potentiate
[3]
  Effect on EPSC decay time: did not affect the EPSC decay time
[4]
  Effect on NMDA receptor-mediated EPSCs: no effect on NMDA receptor-mediated EPSCs
[5]
  Efficacy relative to GluN1/2C: nearly as efficacious at recombinant GluN1/2A/2C as at GluN1/2C

## NC(CCCP(=O)(O)O)C(=O)O (stereo not drawn) [APV, 2-Amino-5-phosphonovalerate, reference compound]
[6]
  Effect on NMDA-evoked current: eliminated; also recorded: completely blocked the response to NMDA
[7]; APV 400 μM superfusion
  Effect on NMDA receptor-mediated EPSCs: completely blocked the NMDA receptor-mediated EPSCs
[8]; APV 400 μM superfusion
  Effect on NMDA receptor-mediated EPSCs: completely blocked the NMDA receptor-mediated EPSCs
[9]; APV 400 μM superfusion
  Effect on NMDA receptor-mediated EPSCs: completely blocked the NMDA receptor-mediated EPSCs

## CC(C)(C)c1ccc(-c2nc3n(c(=O)c2C#N)CCCS3)cn1 [PTC-174, 8-(6-(tert-butyl)pyridin-3-yl)-6-oxo-3,4-dihydro-2H,6H-pyrimido[2,1-b][1,3]thiazine-7-carbonitrile]
[10]; [23]
  Potentiation of responses at low glycine: 1.6 fold
[10]; 100 μM glutamate + 50 μM glycine, control = response without PTC-174, inhibition
  Maximal modulation (% control): 39 ± 4 % control
[10]; [24]
  nH: −1.1
[10]; maximal glutamate plus glycine
  Effect on current responses (in words): concentration-dependent partial inhibition; also recorded: partial antagonist
[11]; [23]
  Potentiation of responses at low glycine: 1.8 fold
[11]; [25]
  Maximal modulation (% control): 180 ± 4 % control
[11]; [24]
  nH: 1.3
[11]; maximal glutamate plus glycine
  Maximal potentiation of current responses: 1.8 fold
[12]; [23]
  Potentiation of responses at low glycine: ~ 10 fold
[12]; 10 μM modulator, 100 μM glutamate
  Increase in glycine potency: 4.7 fold
[12]; [25]
  Maximal modulation (% control): 1095 ± 29 % control
[12]; [24]
  nH: 1.2
[12]; maximal glutamate plus glycine
  Maximal potentiation of current responses: > 10 fold
[12]; [26]
  Current response to glutamate only + PTC-174: 1.5% ± 0.1
  Current response to glycine only + PTC-174: 4.0% ± 0.9
[12]; summary statement
  Increase in potencies of co-agonists glutamate and glycine: 2- to 5 fold
[1]; [23]
  Potentiation of responses at low glycine: ~ 10 fold
[1]
  Increase in glutamate potency: 2.5 fold
  Increase in glycine potency: 4.8 fold
  Increase in potencies of co-agonists glutamate and glycine: 2- to 5 fold
[1]; [25]
  Maximal modulation (% control): 1265 ± 67 % control
[1]; [24]
  nH: 1.2
[1]; maximal glutamate plus glycine
  Maximal potentiation of current responses: > 10 fold and 13 fold
[13]
  EC50: 19.7 ± 1.5 µM
[13]; [24]
  nH: −1.0
[13]; maximal glutamate plus glycine
  Effect on current responses (in words): partial inhibition; also recorded: partial antagonist
[14]
  nH: 1.0
[15]; in the presence of 1 mM Mg2+
  EC50: 4.5 ± 0.2 µM
  nH: 1.2
[15]; without Mg2+
  EC50: 5 ± 0.5 µM
  nH: 1.4
[16]
  nH: 1.2
[17]
  Effect on current responses: did not affect current responses
[18]
  Effect on current responses: did not affect current responses
[7]; 10 μM PTC-174, −40 mV, baseline 12.9 ± 1.4
  Charge transfer: 15.9 ± 2.4 pA·S
[7]; 10 μM PTC-174, −40 mV, baseline 49.6 ± 5.5
  τfast: 69.3 ± 10.1 ms
[7]; 10 μM PTC-174, −40 mV, baseline 111.0 ± 7.1
  τw (weighted EPSC decay time constant): 166.7 ± 21.3 ms and 166.7 ± 2.1 ms
[7]; 10 μM PTC-174, −40 mV, baseline 226.2 ± 21.8
  τslow: 397.7 ± 131.5 ms
[8]; 10 μM PTC-174, +40 mV, baseline 113.7 ± 27.2
  τfast: 147.3 ± 46.5 ms
[8]; 10 μM PTC-174, +40 mV, baseline 132.6 ± 20.1
  Peak amplitude: 157 ± 23 pA and 156.6 ± 23.3 pA
[8]; 10 μM PTC-174, +40 mV, baseline 191.6 ± 6.6
  τw (weighted EPSC decay time constant): 292.0 ± 41.8 ms
[8]; 10 μM PTC-174, +40 mV, baseline 321.4 ± 36.0
  τslow: 522.4 ± 154.9 ms
[9]; 10 μM PTC-174, +40 mV, baseline 56.0 ± 3.3
  τfast: 64.3 ± 9.3 ms
[9]; 10 μM PTC-174, +40 mV, baseline 150.1 ± 10.0
  τw (weighted EPSC decay time constant): 187.3 ± 20.0 ms
[9]; 10 μM PTC-174, +40 mV, baseline 382.5 ± 38.8
  τslow: 416.1 ± 36.9 ms
[19]
  Enhancement of peak responses: 3.7 fold
[20]; 10 μM PTC-174 continuous, 3–5 ms 1 mM glutamate
  Enhancement of peak responses: 5.3 fold
[20]; 10 μM PTC-174 present before and during 1 mM glutamate exposure
  Potentiation of response to 2 second glutamate application: 6.3 fold
[21]
  CNS exposure: readily achieves CNS exposure after systemic administration

## N[C@@H](CCC(=O)O)C(=O)O [glutamate, reference compound]
[12]; [27]
  nH (glutamate): 1.3
[1]; [27]
  nH (glutamate): 1.7 and 1.5

## NCC(=O)O [glycine]
[22]
  EC50: 1.1 µM
